Results taken from ChEMBL document CHEMBL1137010, “Improved peptide prodrugs of 5-ALA for PDT: rationalization of cellular accumulation and protoporphyrin IX production by direct determination of cellular prodrug uptake and prodrug metabolization” (J Med Chem, 2009).
Calls of active or inactive are those of the source. No cut-off for these calls is given here.

Test system: PAM212
Assay: Drug uptake in mouse PAM212 cells assessed as PpIX production per mg of protein at 0.1 mM after 4 hrs
Format: ADME, cell-based
Conditions: pam212, 4 h, 100 µM
Procedure, shortened: (§1)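 Cells (PAM212; A549 in F12K; Caco-2 in EMEM, 37 °C, 5% CO2) were seeded in 100 mm dishes and grown 48 h at 37 °C. After PBS washing they were incubated 4 h at 37 °C with 0.1 or 1 mM drug, washed, lysed 15 min and scraped, then centrifuged at 1800 g for 10 min. Supernatant PpIX was read by fluorescence (410/635 nm) against a PpIX standard curve and normalized to protein by BCA.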

SMILES	Drug uptake
COC(=O)CCC(=O)CNC(=O)[C@H](Cc1ccccc1)NC(C)=O	313 ng/mg
COC(=O)CCC(=O)CNC(=O)[C@H](CCSC)NC(C)=O	315 ng/mg
COC(=O)CCC(=O)CNC(=O)[C@@H](Cc1ccccc1)NC(C)=O	4.57 ng/mg
COC(=O)CCC(=O)CNC(=O)[C@H](CCCCN)NC(C)=O	13.2 ng/mg
COC(=O)CCC(=O)CNC(=O)[C@H](CC(C)C)NC(C)=O	276 ng/mg
COC(=O)CCC(=O)CNC(=O)[C@H](CC(=O)O)NC(C)=O	19.1 ng/mg
COC(=O)CCC(=O)CNC(=O)[C@H](CO)NC(C)=O	33.9 ng/mg

Test system: PAM212
Assay: Drug uptake in mouse PAM212 cells assessed as enhanced PpIX fluorescence at 0.1 mM after 4 hrs
Format: ADME, cell-based
Conditions: pam212, 4 h, 100 µM
Procedure, shortened: (§2)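 PAM212 cells were seeded 5 × 10^4/well, grown 48 h, PBS-washed and incubated with drug at 0.01 or 0.1 mM in serum-free medium for 4 or 6 h. Untreated wells gave background and ALA wells served as reference. Well fluorescence: excitation 410 nm, emission 635 nm, scans 600–750 nm. Mean intensity (arbitrary units) after control subtraction, calibrated against rhodamine B.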

SMILES	Drug uptake
COC(=O)CCC(=O)CNC(=O)[C@H](Cc1ccccc1)NC(C)=O	Active
COC(=O)CCC(=O)CNC(=O)[C@H](CCSC)NC(C)=O	Active
COC(=O)CCC(=O)CNC(=O)[C@H](CC(C)C)NC(C)=O	Active

Test system: A549
Assay: Drug uptake in human A549 cells assessed as PpIX production per mg of protein at 0.1 mM after 4 hrs
Format: ADME, cell-based
Conditions: a549, 4 h, 100 µM
Procedure, shortened: as §1

SMILES	Drug uptake
COC(=O)CCC(=O)CNC(=O)[C@H](Cc1ccccc1)NC(C)=O	4.42 ng/mg
COC(=O)CCC(=O)CNC(=O)[C@H](CC(C)C)NC(C)=O	5.91 ng/mg

Test system: PAM212
Assay: Cytotoxicity against mouse PAM212 cells after 24 hrs in absence of 2.5 J/cm2 blue light by MTT assay
Format: functional, cell-based
Conditions: not given
Procedure, shortened: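 Dark toxicity. PAM212 keratinocytes (RPMI-1640, 10% FCS) were seeded about 5 × 10^4 cells/well and grown 48 h, PBS-washed, then given drug for 4 h without irradiation. Medium was replaced and cells were kept a further 24 h. MTT 1 mg/mL for 3 h, formazan dissolved in DMSO, absorbance at 570 nm.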

SMILES	Activity
COC(=O)CCC(=O)CNC(=O)[C@H](Cc1ccccc1)NC(C)=O	inactive
COC(=O)CCC(=O)CNC(=O)[C@H](CCSC)NC(C)=O	inactive
COC(=O)CCC(=O)CNC(=O)[C@H](CC(C)C)NC(C)=O	inactive

Test system: PAM212
Assay: Drug uptake in mouse PAM212 cells assessed as enhanced PpIX fluorescence at 0.01 mM after 4 hrs
Format: ADME, cell-based
Conditions: pam212, 4 h, 10 µM
Procedure, shortened: as §2

SMILES	Drug uptake
COC(=O)CCC(=O)CNC(=O)[C@H](Cc1ccccc1)NC(C)=O	Active
COC(=O)CCC(=O)CNC(=O)[C@H](CCSC)NC(C)=O	Active
COC(=O)CCC(=O)CNC(=O)[C@H](CC(C)C)NC(C)=O	Active

Test system: not listed separately
Assay: Chromatographic hydrophobicity index in methanol solution under isocratic conditions at pH 6.8
Format: physicochemical
Conditions: not given
Procedure, shortened: (§3)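 RP-HPLC on a C18 column at 35 °C, 0.7 mL/min. Mobile phase was CH3CN or CH3OH with 50 mM aq ammonium formate (pH 6.8). […], with t0 from uracil and tR measured in duplicate. Six isocratic compositions were chosen so that −1.5 < log k < 0.6, and the index was derived from the linear log k versus organic-fraction relation.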

SMILES	CHI
COC(=O)CCC(=O)CNC(=O)[C@H](Cc1ccccc1)NC(C)=O	52.96
COC(=O)CCC(=O)CNC(=O)[C@H](CCSC)NC(C)=O	41.4
COC(=O)CCC(=O)CNC(=O)[C@@H](Cc1ccccc1)NC(C)=O	52.62
COC(=O)CCC(=O)CNC(=O)[C@H](CCCCN)NC(C)=O	13.61
COC(=O)CCC(=O)CNC(=O)[C@H](CC(C)C)NC(C)=O	50.92
COC(=O)CCC(=O)CNC(=O)[C@H](CC(=O)O)NC(C)=O	24.27
COC(=O)CCC(=O)CNC(=O)[C@H](CO)NC(C)=O	36.43

Test system: PAM212
Assay: Drug uptake in mouse PAM212 cells assessed as enhanced PpIX fluorescence at 0.01 mM after 6 hrs
Format: ADME, cell-based
Conditions: pam212, 6 h, 10 µM
Procedure, shortened: as §2

SMILES	Drug uptake
COC(=O)CCC(=O)CNC(=O)[C@H](Cc1ccccc1)NC(C)=O	Active
COC(=O)CCC(=O)CNC(=O)[C@H](CCSC)NC(C)=O	Active
COC(=O)CCC(=O)CNC(=O)[C@H](CC(C)C)NC(C)=O	Active

Test system: PAM212
Assay: Drug uptake in mouse PAM212 cells assessed as PpIX production per mg of protein at 1 mM after 4 hrs
Format: ADME, cell-based
Conditions: pam212, 4 h, 1000 µM
Procedure, shortened: as §1

SMILES	Drug uptake
COC(=O)CCC(=O)CNC(=O)[C@H](Cc1ccccc1)NC(C)=O	295 ng/mg
COC(=O)CCC(=O)CNC(=O)[C@H](CCSC)NC(C)=O	295 ng/mg
COC(=O)CCC(=O)CNC(=O)[C@@H](Cc1ccccc1)NC(C)=O	-2.99 ng/mg
COC(=O)CCC(=O)CNC(=O)[C@H](CCCCN)NC(C)=O	20.2 ng/mg
COC(=O)CCC(=O)CNC(=O)[C@H](CC(C)C)NC(C)=O	290 ng/mg
COC(=O)CCC(=O)CNC(=O)[C@H](CC(=O)O)NC(C)=O	20.2 ng/mg
COC(=O)CCC(=O)CNC(=O)[C@H](CO)NC(C)=O	222 ng/mg

Test system: A549
Assay: Drug uptake in human A549 cells assessed as intracellular 5-aminolaevulinic acid level per mg of protein at 0.1 mM after 4 hrs
Format: ADME, cell-based
Conditions: a549, 4 h, 100 µM

SMILES	Drug uptake
COC(=O)CCC(=O)CNC(=O)[C@H](Cc1ccccc1)NC(C)=O	0.38 µg/mg
COC(=O)CCC(=O)CNC(=O)[C@H](CC(C)C)NC(C)=O	0.2 µg/mg

Test system: PAM212
Assay: Phototoxicity against mouse PAM212 cells assessed as cell viability at 0.1 mM after 4 hrs irradiated with 2.5 J/cm2 blue light by MTT assay relative to control
Format: functional
Conditions: PAM212, light or radiation study, read-out: Activity
Procedure, shortened: (§4)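 PAM212 cells were seeded about 5 × 10^4/well, grown 48 h, PBS-washed and incubated 4 h with drug at 0.01, 0.1 or 1 mM. Blue light (peak 420 nm) was delivered at 2.5 J/cm², although the methods section states 1.25 J/cm². Medium was then replaced and cells kept 24 h. MTT 1 mg/mL for 3 h, DMSO, A570; survival as % of non-irradiated drug-treated controls.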

SMILES	viability at 100 µM
COC(=O)CCC(=O)CNC(=O)[C@H](Cc1ccccc1)NC(C)=O	3%
COC(=O)CCC(=O)CNC(=O)[C@H](CCSC)NC(C)=O	3%
COC(=O)CCC(=O)CNC(=O)[C@H](CC(C)C)NC(C)=O	3%

Test system: not listed separately
Assay: Chromatographic hydrophobicity index in acetonitrile solution under isocratic conditions at pH 6.8
Format: physicochemical
Conditions: not given
Procedure, shortened: as §3

SMILES	CHI
COC(=O)CCC(=O)CNC(=O)[C@H](Cc1ccccc1)NC(C)=O	34.71
COC(=O)CCC(=O)CNC(=O)[C@H](CCSC)NC(C)=O	28.89
COC(=O)CCC(=O)CNC(=O)[C@@H](Cc1ccccc1)NC(C)=O	37.71
COC(=O)CCC(=O)CNC(=O)[C@H](CCCCN)NC(C)=O	8.48
COC(=O)CCC(=O)CNC(=O)[C@H](CC(C)C)NC(C)=O	36.67
COC(=O)CCC(=O)CNC(=O)[C@H](CC(=O)O)NC(C)=O	19.62
COC(=O)CCC(=O)CNC(=O)[C@H](CO)NC(C)=O	14.61

Test system: Caco-2
Assay: Drug uptake in human Caco-2 cells assessed as PpIX production per mg of protein at 1 mM after 4 hrs
Format: ADME, cell-based
Conditions: caco-2, 4 h, 1000 µM
Procedure, shortened: as §1

SMILES	Drug uptake
COC(=O)CCC(=O)CNC(=O)[C@H](Cc1ccccc1)NC(C)=O	594 ng/mg
COC(=O)CCC(=O)CNC(=O)[C@H](CC(C)C)NC(C)=O	612 ng/mg

Test system: PAM212
Assay: Drug uptake in mouse PAM212 cells assessed as enhanced PpIX fluorescence at 0.1 mM after 6 hrs
Format: ADME, cell-based
Conditions: pam212, 6 h, 100 µM
Procedure, shortened: as §2

SMILES	Drug uptake
COC(=O)CCC(=O)CNC(=O)[C@H](Cc1ccccc1)NC(C)=O	Active
COC(=O)CCC(=O)CNC(=O)[C@H](CCSC)NC(C)=O	Active
COC(=O)CCC(=O)CNC(=O)[C@H](CC(C)C)NC(C)=O	Active

Test system: Caco-2
Assay: Drug uptake in human Caco-2 cells assessed as intracellular 5-aminolaevulinic acid level per mg of protein at 1 mM after 4 hrs
Format: ADME, cell-based
Conditions: caco-2, 4 h, 1000 µM

SMILES	Drug uptake
COC(=O)CCC(=O)CNC(=O)[C@H](Cc1ccccc1)NC(C)=O	11.9 µg/mg
COC(=O)CCC(=O)CNC(=O)[C@H](CC(C)C)NC(C)=O	6.54 µg/mg

Test system: PAM212
Assay: Phototoxicity against mouse PAM212 cells assessed as cell viability at 0.01 mM after 4 hrs irradiated with 2.5 J/cm2 blue light by MTT assay relative to control
Format: functional, cell-based
Conditions: not given
Procedure, shortened: as §4

SMILES	Activity
COC(=O)CCC(=O)CNC(=O)[C@H](Cc1ccccc1)NC(C)=O	Active
COC(=O)CCC(=O)CNC(=O)[C@H](CCSC)NC(C)=O	Active

Test system: PAM212
Assay: Drug uptake in mouse PAM212 cells assessed as intracellular 5-aminolaevulinic acid level per mg of protein at 1 mM after 4 hrs
Format: ADME, cell-based
Conditions: pam212, 4 h, 1000 µM

SMILES	Drug uptake
COC(=O)CCC(=O)CNC(=O)[C@H](Cc1ccccc1)NC(C)=O	13.7 µg/mg
COC(=O)CCC(=O)CNC(=O)[C@H](CCSC)NC(C)=O	13.2 µg/mg
COC(=O)CCC(=O)CNC(=O)[C@@H](Cc1ccccc1)NC(C)=O	4.35 µg/mg
COC(=O)CCC(=O)CNC(=O)[C@H](CCCCN)NC(C)=O	3.06 µg/mg
COC(=O)CCC(=O)CNC(=O)[C@H](CC(C)C)NC(C)=O	12.2 µg/mg
COC(=O)CCC(=O)CNC(=O)[C@H](CC(=O)O)NC(C)=O	1.94 µg/mg
COC(=O)CCC(=O)CNC(=O)[C@H](CO)NC(C)=O	2.17 µg/mg

Test system: PAM212
Assay: Drug uptake in mouse PAM212 cells assessed as intracellular 5-aminolaevulinic acid level per mg of protein at 0.1 mM after 4 hrs
Format: ADME, cell-based
Conditions: pam212, 4 h, 100 µM

SMILES	Drug uptake
COC(=O)CCC(=O)CNC(=O)[C@H](Cc1ccccc1)NC(C)=O	2.9 µg/mg
COC(=O)CCC(=O)CNC(=O)[C@H](CCSC)NC(C)=O	3.28 µg/mg
COC(=O)CCC(=O)CNC(=O)[C@@H](Cc1ccccc1)NC(C)=O	1.07 µg/mg
COC(=O)CCC(=O)CNC(=O)[C@H](CCCCN)NC(C)=O	0.68 µg/mg
COC(=O)CCC(=O)CNC(=O)[C@H](CC(C)C)NC(C)=O	2.8 µg/mg
COC(=O)CCC(=O)CNC(=O)[C@H](CC(=O)O)NC(C)=O	0.41 µg/mg
COC(=O)CCC(=O)CNC(=O)[C@H](CO)NC(C)=O	0.5 µg/mg
